According to ChEMBL document CHEMBL2150968, “Development of a bifunctional chelating agent containing isothiocyanate residue for one step F-18 labeling of peptides and application for RGD labeling” (Bioorg Med Chem, 2012):

Assays:
[1] = tested on: Urinary bladder; assay: Drug uptake in bladder of BALB/c nude mouse xenografted with human U87MG cells over expressing […] integrin at 11.1 MBq/0.1 mL, iv after 1 to 2 hrs by PET/CT imaging; assay type: ADME, organism-based, U-87MG ATCC; settings: in vivo
How it was run: (§1)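 Glioma-xenografted BALB/c nude mice were injected by tail vein; inhibition groups were co-injected with cold c(RGDyK) 3 mg/kg. Under 2% isoflurane, dynamic small-animal PET/CT was acquired at 1 and 2 h, with decay-corrected images. SUV = tissue activity concentration (MBq/mL) / (injected dose (MBq) / body weight (g)). Normal tissue reference was the left shoulder.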

[2] = tested on: Blood; assay: Drug uptake in blood of BALB/c nude mouse xenografted with human U87MG cells over expressing […] integrin at 0.148 MBq/0.1 mL, iv after 60 mins by gamma counting; assay type: ADME, organism-based, U-87MG ATCC; settings: in vivo, 1 h
How it was run: (§2)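 Male BALB/c nude mice received 2 × 10^5 U87MG human glioma cells s.c. in the right shoulder, 11 days before tracer. Tracer was given by tail vein; blocking groups were co-injected with cold c(RGDyK) 3 mg/kg. Mice were killed at 60 min; organs and blood were weighed and gamma counted, and %ID/g was calculated. n = 8; Student's t-test.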

[3] = tested on: Liver; assay: Drug uptake in liver of BALB/c nude mouse xenografted with human U87MG cells over expressing […] integrin at 0.148 MBq/0.1 mL after 60 mins by gamma counting in presence of 3 mg/kg c(RGDyk); assay type: ADME, organism-based, U-87MG ATCC; parameters: dose 3 mg/kg; settings: in vivo, 1 h; how it was run: as §2
[4] = tested on: Intestine; assay: Drug uptake in intestine of BALB/c nude mouse xenografted with human U87MG cells over expressing […] integrin at 0.148 MBq/0.1 mL after 60 mins by gamma counting in presence of 3 mg/kg c(RGDyk); assay type: ADME, organism-based, U-87MG ATCC; parameters: dose 3 mg/kg; settings: in vivo, 1 h; how it was run: as §2
[5] = tested on: Lung; assay: Drug uptake in lung of BALB/c nude mouse xenografted with human U87MG cells over expressing […] integrin at 0.148 MBq/0.1 mL after 60 mins by gamma counting in presence of 3 mg/kg c(RGDyk); assay type: ADME, organism-based, U-87MG ATCC; parameters: dose 3 mg/kg; settings: in vivo, 1 h; how it was run: as §2
[6] = tested on: Intestine; assay: Drug uptake in intestine of BALB/c nude mouse xenografted with human U87MG cells over expressing […] integrin at 0.148 MBq/0.1 mL, iv after 60 mins by gamma counting; assay type: ADME, organism-based, U-87MG ATCC; settings: in vivo, 1 h; how it was run: as §2
[7] = Drug uptake in human U87MG cells overexpressing alphavbeta3 integrin xenografted in BALB/c nude mouse tumor at 11.1 MBq/0.1 mL after 2 hrs by PET/CT imaging in presence of 3 mg/kg c(RGDyk); settings: in vivo
[8] = Drug uptake in human U87MG cells over expressing […] integrin xenografted in BALB/c nude mouse tumor at 0.148 MBq/0.1 mL after 1 hr by gamma counting in presence of 3 mg/kg c(RGDyk); assay type: ADME, organism-based, Neoplasm, U-87MG ATCC; parameters: dose 3 mg/kg; settings: in vivo; how it was run: as §2
[9] = tested on: Stomach; assay: Drug uptake in stomach of BALB/c nude mouse xenografted with human U87MG cells over expressing […] integrin at 0.148 MBq/0.1 mL after 60 mins by gamma counting in presence of 3 mg/kg c(RGDyk); assay type: ADME, organism-based, U-87MG ATCC; parameters: dose 3 mg/kg; settings: in vivo, 1 h; how it was run: as §2
[10] = tested on: Kidney; assay: Drug uptake in kidney of BALB/c nude mouse xenografted with human U87MG cells over expressing […] integrin at 0.148 MBq/0.1 mL after 60 mins by gamma counting in presence of 3 mg/kg c(RGDyk); assay type: ADME, organism-based, U-87MG ATCC; parameters: dose 3 mg/kg; settings: in vivo, 1 h; how it was run: as §2
[11] = tested on: Blood; assay: Drug uptake in blood of BALB/c nude mouse xenografted with human U87MG cells overexpressing […] integrin at 0.148 MBq/0.1 mL after 60 mins by gamma counting in presence of 3 mg/kg c(RGDyk); assay type: ADME, organism-based, U-87MG ATCC; parameters: dose 3 mg/kg; settings: in vivo, 1 h; how it was run: as §2
[12] = tested on: Lung; assay: Drug uptake in lung of BALB/c nude mouse xenografted with human U87MG cells over expressing […] integrin at 0.148 MBq/0.1 mL, iv after 60 mins by gamma counting; assay type: ADME, organism-based, U-87MG ATCC; settings: in vivo, 1 h; how it was run: as §2
[13] = Drug uptake in human U87MG cells over expressing […] integrin xenografted BALB/c nude mouse tumor at 0.148 MBq/0.1 mL, iv after 60 mins by gamma counting; assay type: ADME, organism-based, Neoplasm, U-87MG ATCC; settings: in vivo, 1 h; how it was run: as §2
[14] = Drug uptake in human U87MG cells over expressing […] integrin xenografted in BALB/c nude mouse tumor at 11.1 MBq/0.1 mL, iv after 2 hrs by PET/CT imaging; assay type: ADME, organism-based, Neoplasm, U-87MG ATCC; settings: in vivo; how it was run: as §1
[15] = Drug uptake in human U87MG cells overexpressing […] integrin xenografted in BALB/c nude mouse tumor at 11.1 MBq/0.1 mL after 1 hr by PET/CT imaging in presence of 3 mg/kg c(RGDyk); assay type: ADME, organism-based, Neoplasm, U-87MG ATCC; parameters: dose 3 mg/kg; settings: in vivo; how it was run: as §1
[16] = tested on: Muscle tissue; assay: Drug uptake in muscle of BALB/c nude mouse xenografted with human U87MG cells over expressing […] integrin at 0.148 MBq/0.1 mL, iv after 60 mins by gamma counting; assay type: ADME, organism-based, U-87MG ATCC; settings: in vivo, 1 h; how it was run: as §2
[17] = tested on: Stomach; assay: Drug uptake in stomach of BALB/c nude mouse xenografted with human U87MG cells over expressing […] integrin at 0.148 MBq/0.1 mL, iv after 60 mins by gamma counting; assay type: ADME, organism-based, U-87MG ATCC; settings: in vivo, 1 h; how it was run: as §2
[18] = tested on: Heart; assay: Drug uptake in heart of BALB/c nude mouse xenografted with human U87MG cells over expressing […] integrin at 0.148 MBq/0.1 mL after 60 mins by gamma counting in presence of 3 mg/kg c(RGDyk); assay type: ADME, organism-based, U-87MG ATCC; parameters: dose 3 mg/kg; settings: in vivo, 1 h; how it was run: as §2
[19] = tested on: Spleen; assay: Drug uptake in spleen of BALB/c nude mouse xenografted with human U87MG cells over expressing […] integrin at 0.148 MBq/0.1 mL after 60 mins by gamma counting in presence of 3 mg/kg c(RGDyk); assay type: ADME, organism-based, U-87MG ATCC; parameters: dose 3 mg/kg; settings: in vivo, 1 h; how it was run: as §2
[20] = tested on: Pancreas; assay: Drug uptake in pancreas of BALB/c nude mouse xenografted with human U87MG cells over expressing […] integrin at 0.148 MBq/0.1 mL, iv after 60 mins by gamma counting; assay type: ADME, organism-based, U-87MG ATCC; settings: in vivo, 1 h; how it was run: as §2
[21] = tested on: Bone; assay: Drug uptake in bone of BALB/c nude mouse xenografted with human U87MG cells over expressing […] integrin at 0.148 MBq/0.1 mL, iv after 60 mins by gamma counting; assay type: ADME, organism-based, Bone element, U-87MG ATCC; settings: in vivo, 1 h; how it was run: as §2
[22] = tested on: Liver; assay: Drug uptake in liver of BALB/c nude mouse xenografted with human U87MG cells over expressing […] integrin at 0.148 MBq/0.1 mL, iv after 60 mins by gamma counting; assay type: ADME, organism-based, U-87MG ATCC; settings: in vivo, 1 h; how it was run: as §2
[23] = tested on: Spleen; assay: Drug uptake in spleen of BALB/c nude mouse xenografted with human U87MG cells over expressing […] integrin at 0.148 MBq/0.1 mL, iv after 60 mins by gamma counting; assay type: ADME, organism-based, U-87MG ATCC; settings: in vivo, 1 h; how it was run: as §2
[24] = Chemical stability of the compound after 4 hrs by ITLC-SG analysis; assay type: physicochemical
How it was run: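 After Al18F labeling (pH 4 sodium acetate buffer, 110 °C, 10 min), stability of the labeled conjugate was followed in the labeling medium at room temperature for 240 min. Decomposition was checked by ITLC-SG; unbound [18F]AlF stays at the origin, the labeled peptide runs to the solvent front.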

[25] = tested on: Bone; assay: Drug uptake in bone of BALB/c nude mouse xenografted with human U87MG cells over expressing […] integrin at 0.148 MBq/0.1 mL after 60 mins by gamma counting in presence of 3 mg/kg c(RGDyk); assay type: ADME, organism-based, Bone element, U-87MG ATCC; parameters: dose 3 mg/kg; settings: in vivo, 1 h; how it was run: as §2
[26] = tested on: Heart; assay: Drug uptake in heart of BALB/c nude mouse xenografted with human U87MG cells over expressing […] integrin at 0.148 MBq/0.1 mL, iv after 60 mins by gamma counting; assay type: ADME, organism-based, U-87MG ATCC; settings: in vivo, 1 h; how it was run: as §2
[27] = tested on: Muscle tissue; assay: Drug uptake in muscle of BALB/c nude mouse xenografted with human U87MG cells over expressing […] integrin at 0.148 MBq/0.1 mL after 60 mins by gamma counting in presence of 3 mg/kg c(RGDyk); assay type: ADME, organism-based, U-87MG ATCC; parameters: dose 3 mg/kg; settings: in vivo, 1 h; how it was run: as §2
[28] = Stability of the compound in human serum for 4 hrs by ITLC-SG analysis; assay type: ADME, cell-free
How it was run: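 Labeled conjugate was incubated in human serum at 37 °C for 240 min. Decomposition was checked by ITLC-SG; unbound [18F]AlF stays at the origin, the labeled peptide runs to the solvent front.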

[29] = tested on: Pancreas; assay: Drug uptake in pancreas of BALB/c nude mouse xenografted with human U87MG cells over expressing […] integrin at 0.148 MBq/0.1 mL after 60 mins by gamma counting in presence of 3 mg/kg c(RGDyk); assay type: ADME, organism-based, U-87MG ATCC; parameters: dose 3 mg/kg; settings: in vivo, 1 h; how it was run: as §2
[30] = tested on: Kidney; assay: Drug uptake in kidney of BALB/c nude mouse xenografted with human U87MG cells over expressing […] integrin at 0.148 MBq/0.1 mL, iv after 60 mins by gamma counting; assay type: ADME, organism-based, U-87MG ATCC; settings: in vivo, 1 h; how it was run: as §2
[31] = Drug uptake in human U87MG cells over expressing […] integrin xenografted in BALB/c nude mouse tumor at 11.1 MBq/0.1 mL, iv after 1 hr by PET/CT imaging; assay type: ADME, organism-based, Neoplasm, U-87MG ATCC; settings: in vivo; how it was run: as §1

For N=C(N)NCCC[C@@H]1NC(=O)[C@H](CCCCNC(=S)Nc2ccc(CN3CCN4CCN(CC3)CC(=O)[O][Al]([18F])[O]C(=O)C4)cc2)NC(=O)[C@@H](Cc2ccc(O)cc2)NC(=O)[C@H](CC(=O)O)NC(=O)CNC1=O, the Drug uptake [1] was “Active”, the Drug uptake [2] was “Active” and the Drug uptake [3] was “Not Active”. The Drug uptake [4] was “Not Active”, the Drug uptake [5] was “Not Active” and the Drug uptake [6] was “Active”. For the same molecule, the SUV [7] was 0.42, the Drug uptake [8] was 1.33 % ID/g and the Drug uptake [9] was “Not Active”. The Drug uptake [10] was “Not Active”, the Drug uptake [11] was “Not Active” and the Drug uptake [12] was “Active”. For the same molecule, the Drug uptake [13] was 4.41 % ID/g, the SUV [14] was 3.77 and the SUV [15] was 0.72. The Drug uptake [16] was “Active”, the Drug uptake [17] was “Active” and the Drug uptake [18] was “Not Active”. For the same molecule, the Drug uptake [19] was “Not Active”, the Drug uptake [20] was “Active” and the Drug uptake [21] was “Active”. The Drug uptake [22] was “Active”, the Drug uptake [23] was “Active” and the remaining at 4 h [24] was greater than 95%. The Drug uptake [25] was “Not Active”, the Drug uptake [26] was “Active” and the Drug uptake [27] was “Not Active”. For the same molecule, the remaining at 4 h [28] was greater than 95%, the Drug uptake [29] was “Not Active” and the Drug uptake [30] was “Active”. The SUV [31] was 7.42.
